Tests used:
Hepatitis B virus [1] = experiment: Antiviral activity against Hepatitis B virus infected in human HepG2.2.15 cells assessed as inhibition of HBsAg secretion at 20 uM supplemented with fresh medium containing compound every 3 days for 6 days and measured on day 9 by ELISA relative to control; type: functional
Procedure, shortened: (§1)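 HepG2.2.15 cells were exposed to compound for up to 9 days. The initial screen used 20 µM for 9 days, with lamivudine (20 µM) as positive control. Follow-up used 10, 20 or 40 µM sampled at days 3, 6 and 9. HBsAg and HBeAg were quantified in culture supernatant by ELISA and compared with a no-drug control. Results are mean ± SD of three experiments.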

Hepatitis B virus [2] = experiment: Antiviral activity against Hepatitis B virus infected in human HepG2.2.15 cells assessed as inhibition of HBeAg secretion at 20 uM supplemented with fresh medium containing compound every 3 days for 6 days and measured on day 9 by ELISA relative to control; type: functional; procedure, shortened: as §1
[3] = Cytotoxicity against human HepG2 cells supplemented with fresh medium containing compound every 3 days for 9 days measured post-last dose by MTT assay; type: cell-based
Procedure, shortened: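 HepG2 cells were exposed to compound for 3 or 9 days and viability was read by MTT assay. CC50 is the concentration causing 50% cytotoxicity. Results are mean ± SD of three experiments.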

Hepatitis B virus [4] = experiment: (§2) Antiviral activity against lamivudine-resistant Hepatitis B virus harboring L180M/M204V mutant infected in human HepG2.2.15 cells assessed as inhibition of intracellular HBV DNA replication at 20 uM supplemented with fresh medium containing compound every 3 days for 6 days measured post-last dose by FQ-PCR analysis relative to control; type: functional
Procedure, shortened: (§3)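 Lamivudine-resistant cell line transfected with the L180M/M204V mutant, exposed to 10, 20 or 40 µM for 3, 6 or 9 days. Intracellular and extracellular HBV DNA levels measured.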

Hepatitis B virus [5] = experiment: Antiviral activity against lamivudine-resistant Hepatitis B virus harboring L180M/M204V mutant infected in human HepG2.2.15 cells assessed as inhibition of intracellular HBV DNA replication at 20 uM measured on day 3 by FQ-PCR analysis relative to control; type: functional; details: HepG2.2.15, 72 h; procedure, shortened: as §3
Hepatitis B virus [6] = experiment: Antiviral activity against Hepatitis B virus infected in human HepG2.2.15 cells assessed as inhibition of intracellular HBV DNA replication at 20 uM supplemented with fresh medium containing compound every 3 days for 6 days measured post-last dose by FQ-PCR analysis relative to control; type: functional
Procedure, shortened: (§4)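 HepG2.2.15 cultures were treated at 10, 20 or 40 µM for 3, 6 and 9 days. Both intracellular and extracellular HBV DNA levels were then determined and compared with untreated cells.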

Hepatitis B virus [7] = experiment: Antiviral activity against lamivudine-resistant Hepatitis B virus harboring L180M/M204V mutant infected in human HepG2.2.15 cells assessed as inhibition of extracellular HBV DNA replication at 20 uM measured on day 3 by FQ-PCR analysis relative to control; type: functional; details: HepG2.2.15, 72 h; procedure, shortened: as §3
Hepatitis B virus [8] = experiment: as §2, with “9” for “6”; type: functional; procedure, shortened: as §3
Hepatitis B virus [9] = experiment: as §2, with “extracellular” for “intracellular”; type: functional; procedure, shortened: as §3
Hepatitis B virus [10] = experiment: as §2, with “extracellular” for “intracellular”, “9” for “6”; type: functional; procedure, shortened: as §3
Hepatitis B virus [11] = experiment: Antiviral activity against Hepatitis B virus infected in human HepG2.2.15 cells assessed as inhibition of extracellular HBV DNA replication at 20 uM supplemented with fresh medium containing compound every 3 days for 6 days measured post-last dose by FQ-PCR analysis relative to control; type: functional; procedure, shortened: as §4
Hepatitis B virus [12] = experiment: Antiviral activity against Hepatitis B virus infected in human HepG2.2.15 cells assessed as inhibition of extracellular HBV DNA replication at 20 uM supplemented with fresh medium containing compound every 3 days for 9 days measured post-last dose by FQ-PCR analysis relative to control; type: functional; procedure, shortened: as §4
Hepatitis B virus [13] = experiment: Antiviral activity against Hepatitis B virus infected in human HepG2.2.15 cells assessed as inhibition of intracellular HBV DNA replication at 20 uM measured on day 3 by FQ-PCR analysis relative to control; type: functional; details: HepG2.2.15, 72 h; procedure, shortened: as §4
Hepatitis B virus [14] = experiment: Antiviral activity against Hepatitis B virus infected in human HepG2.2.15 cells assessed as inhibition of extracellular HBV DNA replication at 20 uM measured on day 3 by FQ-PCR analysis relative to control; type: functional; details: HepG2.2.15, 72 h; procedure, shortened: as §4
Hepatitis B virus [15] = experiment: Antiviral activity against Hepatitis B virus infected in human HepG2.2.15 cells assessed as inhibition of intracellular HBV DNA replication at 20 uM supplemented with fresh medium containing compound every 3 days for 9 days measured post-last dose by FQ-PCR analysis relative to control; type: functional; procedure, shortened: as §4

Structure (SMILES)	inhibition (INH) (Hepatitis B virus [1]) [%]	inhibition (INH) (Hepatitis B virus [2]) [%]	CC50 at 216 h [3] [µM]	inhibition (INH) (Hepatitis B virus [4]) [%]	inhibition at 20 µM (Hepatitis B virus [5]) [%]	inhibition (INH) (Hepatitis B virus [6]) [%]	inhibition at 20 µM (Hepatitis B virus [7]) [%]	inhibition (INH) (Hepatitis B virus [8]) [%]	inhibition (INH) (Hepatitis B virus [9]) [%]	inhibition (INH) (Hepatitis B virus [10]) [%]	inhibition (INH) (Hepatitis B virus [11]) [%]	inhibition (INH) (Hepatitis B virus [12]) [%]	inhibition at 20 µM (Hepatitis B virus [13]) [%]	inhibition at 20 µM (Hepatitis B virus [14]) [%]	inhibition (INH) (Hepatitis B virus [15]) [%]
C[C@@]1(F)[C@H](O)[C@@H](CO)O[C@H]1n1nnc2c(NCc3ccccc3)ncnc21	8.5	11.9	> 600												
C[C@@]1(F)[C@H](O)[C@@H](CO)O[C@H]1n1nnc2c(NC3CC3)ncnc21	11.4	16.7	> 600												
Nc1ccn([C@@H]2CS[C@H](CO)O2)c(=O)n1 [LAMIVUDINE]	42.4	39.6		7.9	6.3	69.7	4.1	11.2	8.4	19.3	54.1	78.6	47.4	32.7	77.9
CNc1ncnc2c1nnn2[C@@H]1O[C@H](CO)[C@@H](O)[C@@]1(C)F	20.1	24.4	> 600												

From ChEMBL document CHEMBL4340532, “Design, synthesis, and biological evaluation of novel 2'-deoxy-2'-fluoro-2'-C-methyl 8-azanebularine derivatives as potent anti-HBV agents” (Bioorg Med Chem Lett, 2019)
